Reference: ChEMBL document CHEMBL1140227, “Histone deacetylase inhibitors through click chemistry” (J Med Chem, 2008)

Columns and labels:
Assay type in all cases: functional
HCC 2998 = assay: Growth inhibition of human HCC2998 cells at 10 uM relative to control; details: values are per cent of control
Summary of the method: (§1)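 Single-dose preliminary screen in the NCI human cancer cell line panel, run by the NIH. Percent inhibition of cell line growth was calculated by comparison with untreated samples.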

SF-539 = assay: Growth inhibition of human SF539 cells at 10 uM relative to control; details: values are per cent of control; summary of the method: as §1
CAKI-1 = assay: Growth inhibition of human Caki1 cells at 10 uM relative to control; details: values are per cent of control; summary of the method: as §1
IGROV-1 = assay: Growth inhibition of human IGROV1 cells at 10 uM relative to control; details: values are per cent of control; summary of the method: as §1
SK-OV-3 = assay: Growth inhibition of human SKOV3 cells at 10 uM relative to control; details: values are per cent of control; summary of the method: as §1
T47D = assay: Growth inhibition of human T47D cells at 10 uM relative to control; details: values are per cent of control
Summary of the method: (§2)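 Single-dose NCI human tumour cell line screen, run by the NIH. Percent inhibition of cell line growth was calculated by comparison with untreated samples.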

SN12C = assay: Growth inhibition of human SN12C cells at 10 uM relative to control; details: values are per cent of control; summary of the method: as §1
SK-MEL-2 = assay: Growth inhibition of human SK-MEL-2 cells at 10 uM relative to control; details: values are per cent of control; summary of the method: as §1
BT-549 = assay: Growth inhibition of human BT549 cells at 10 uM relative to control; details: values are per cent of control; summary of the method: as §1
K562 = assay: Growth inhibition of human K562 cells at 10 uM relative to control; details: values are per cent of control; summary of the method: as §1
OVCAR-3 = assay: Growth inhibition of human OVCAR-3 cells at 10 uM relative to control; details: values are per cent of control; summary of the method: as §1
MOLT-4 = assay: Growth inhibition of human MOLT4 cells at 10 uM relative to control; details: values are per cent of control; summary of the method: as §1
cells [1] = details: Homo sapiens, Cancer cell lines
TK-10 = assay: Growth inhibition of human TK10 cells at 10 uM relative to control; details: values are per cent of control; summary of the method: as §2
EKVX = assay: Growth inhibition of human EKVX cells at 10 uM relative to control; details: values are per cent of control; summary of the method: as §1
OVCAR-5 = assay: Growth inhibition of human OVCAR5 cells at 10 uM relative to control; details: values are per cent of control; summary of the method: as §1
LOX IMVI = assay: Growth inhibition of human LOXIMVI cells at 10 uM relative to control; details: values are per cent of control; summary of the method: as §1
MDA-MB-468 = assay: Growth inhibition of human MDA-MB-468 cells at 10 uM relative to control; details: values are per cent of control; summary of the method: as §1
NCI-H322M = assay: Growth inhibition of human NCI-H322M cells at 10 uM relative to control; details: values are per cent of control; summary of the method: as §1
HCT-116 = assay: Growth inhibition of human HCT116 cells at 10 uM relative to control; details: values are per cent of control; summary of the method: as §1
HT-29 = assay: Growth inhibition of human HT-29 cells at 10 uM relative to control; details: values are per cent of control; summary of the method: as §1
SNB-75 = assay: Growth inhibition of human SNB75 cells at 10 uM relative to control; details: values are per cent of control; summary of the method: as §2
DU-145 = assay: Growth inhibition of human DU145 cells at 10 uM relative to control; details: values are per cent of control; summary of the method: as §1
[2] = Growth inhibition of human Hs 578T cells at 10 uM relative to control; details: values are per cent of control; summary of the method: as §1
A549 = assay: Growth inhibition of human A549 cells at 10 uM relative to control; details: values are per cent of control; summary of the method: as §1
cells [3] = details: Homo sapiens, Cancer cell lines; remark: listed apart in the source
M14 = assay: Growth inhibition of human M14 cells at 10 uM relative to control; details: values are per cent of control; summary of the method: as §1
HL-60(TB) = assay: Growth inhibition of human HL-60(TB) cells at 10 uM relative to control; details: read-out: INH
Summary of the method: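 Single-dose cell line screen run by the NCI (NIH) in its human cancer cell line panel, which includes the leukemia line HL-60(TB). Percent growth inhibition was calculated by comparison with untreated samples.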

UACC-257 = assay: Growth inhibition of human UACC257 cells at 10 uM relative to control; details: values are per cent of control; summary of the method: as §2
cells [4] = details: Homo sapiens, Cancer cell lines; remark: listed apart in the source
SF-295 = assay: Growth inhibition of human SF295 cells at 10 uM relative to control; details: values are per cent of control; summary of the method: as §1

## O=C(/C=C/c1cn(CC(=O)c2ccccc2)nn1)NO
HCC 2998
  growth, % of control at 10 µM: 71.1%
SF-539
  growth, % of control at 10 µM: 86.4%
CAKI-1
  growth, % of control at 10 µM: 63.9%
IGROV-1
  growth, % of control at 10 µM: 64.2%
SK-OV-3
  growth, % of control at 10 µM: 81.9%
T47D
  growth, % of control at 10 µM: 64.7%
SN12C
  growth, % of control at 10 µM: 86.2%
SK-MEL-2
  growth, % of control at 10 µM: 61.7%
BT-549
  growth, % of control at 10 µM: 72.1%
K562
  growth, % of control at 10 µM: 72.3%
OVCAR-3
  growth, % of control at 10 µM: 57.7%
MOLT-4
  growth, % of control at 10 µM: 83%
Cells [1]
  inhibition at 10 µM: 53%
TK-10
  growth, % of control at 10 µM: 46.7%
EKVX
  growth, % of control at 10 µM: 54.6%
OVCAR-5
  growth, % of control at 10 µM: 65%
LOX IMVI
  growth, % of control at 10 µM: 88.3%
MDA-MB-468
  growth, % of control at 10 µM: 64.6%
NCI-H322M
  growth, % of control at 10 µM: 41.3%
HCT-116
  growth, % of control at 10 µM: 30.7%
HT-29
  growth, % of control at 10 µM: 60%
SNB-75
  growth, % of control at 10 µM: 53.9%
DU-145
  growth, % of control at 10 µM: 75.2%
[2]
  growth, % of control at 10 µM: 211%
A549
  growth, % of control at 10 µM: 54.1%
Cells [3]
  growth percent at 10 µM: 78%
M14
  growth, % of control at 10 µM: 49.5%
HL-60(TB)
  growth, % of control at 10 µM: 258%
UACC-257
  growth, % of control at 10 µM: 43.9%
Cells [4]
  inhibition at 10 µM: 67%
SF-295
  growth, % of control at 10 µM: 15.3%
